Source: PubChem (The Scripps Research Institute Molecular Screening Center)
Shown are actives, neighbours in structure and some others; about 4.5% of the full set was active somewhere.
TAAR1 antagonist: human TAAR1 antagonism. Q96RJ0. CHO RD-HGA16 TAAR1, Fluo-8 calcium fluorescence, antagonist. inhibition, % at 3 µM. 360,000 compounds, 1.5% hits;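 active = inhibition above a per-plate cutoff, the mean inhibition of test compounds on that plate plus 3 SD, cut at about 49% in these data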;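 note: 0% = DMSO plus EC80 beta-PEA response and 100% = DMSO alone without agonist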
Target sequence (Q96RJ0 whole entry, looked up): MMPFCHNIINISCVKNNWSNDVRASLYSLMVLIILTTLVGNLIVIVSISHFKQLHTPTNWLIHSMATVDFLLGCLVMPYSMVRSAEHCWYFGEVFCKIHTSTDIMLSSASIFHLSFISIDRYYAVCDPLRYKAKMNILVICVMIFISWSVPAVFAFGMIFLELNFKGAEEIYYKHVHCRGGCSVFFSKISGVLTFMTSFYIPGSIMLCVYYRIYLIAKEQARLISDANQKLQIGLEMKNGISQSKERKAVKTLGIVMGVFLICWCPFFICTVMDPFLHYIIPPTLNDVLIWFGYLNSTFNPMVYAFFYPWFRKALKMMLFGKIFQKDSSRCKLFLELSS
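Test system – hTAAR1-expressing CHO RD-HGA16 cells, Gα16-coupled · Reagent – β-PEA at EC80 concentration, post-compound challenge · Compound dosing – 3 µM, single point · Timing – 140 s kinetic read after compound, 140 s after agonist · Detection – Fluo-8 intracellular calcium dye fluorescence, real-time kinetic reads · Control set – DMSO and EC80 PEA controls · Repeats – n of 1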
GPR7 antagonist: antagonists of human GPR7 (neuropeptides B/W receptor 1); 290,000 compounds, 1.1% hits; AID 1861; inhibition, % at 4.4 µM; GPR7-expressing cells, fluorescence antagonist assay; P48145; in the data active = inhibition above about 16%, passing the limit was not always enough;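 note: cells stimulated with the agonist NPW; 0% = agonist with vehicle and 100% = vehicle without agonist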
Target sequence (P48145 whole entry, looked up): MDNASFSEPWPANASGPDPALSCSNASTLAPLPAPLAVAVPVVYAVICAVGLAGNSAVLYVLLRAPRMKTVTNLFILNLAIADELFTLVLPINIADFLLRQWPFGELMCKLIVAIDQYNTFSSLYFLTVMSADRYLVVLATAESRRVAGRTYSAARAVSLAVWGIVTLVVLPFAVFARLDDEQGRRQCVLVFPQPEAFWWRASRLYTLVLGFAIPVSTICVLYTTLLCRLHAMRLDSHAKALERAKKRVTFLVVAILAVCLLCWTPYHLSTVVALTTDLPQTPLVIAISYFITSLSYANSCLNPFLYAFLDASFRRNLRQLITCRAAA
OX1R antag-1: blocks the human orexin 1 receptor; O43613; OX1R-expressing cells, FRET antagonist read-out; inhibition, % at 6.6 µM; 330,000 compounds, 1.8% hits; AID 485270; in the data active = inhibition mostly above about 38%, no sharp cut-off; inactive = mostly below about 40%;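 note: 0% = agonist challenge alone and 100% = reference antagonist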
TAAR1 ag: human TAAR1 agonism. Q96RJ0. CHO RD-HGA16 TAAR1, Fluo-8 calcium fluorescence; vehicle wells 0%, saturating PEA agonist 100%. activation, % at 3 µM. 360,000 compounds, 0.99% hits;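 active = activation above the mean activation of all test compounds in the run plus 3 SD, cut at about 38% in these data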
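System: CHO RD-HGA16 cells carrying human TAAR1 plus Gα16; Incubation: 17-24 h seeding, 75 min 37 °C dye, 30 min RT; Measured by: Fluo-8 fluorescence, 5 s baseline then 140 s kinetic read; Control set: DMSO and PEA EC100; Replication: single well for each compound.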
CHO parental Ca: counter-screen for OX1R antagonists: effect in parental CHO cells. parental CHO-K1, ATP-induced calcium, Fluo-8 fluorescence. inhibition, % at 5.6 µM. 330,000 compounds, 0.63% hits. AID 463079;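 active = inhibition above that plate's mean sample inhibition plus 3 SD, cut at about 26% in these data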;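 note: 0% = ATP-challenged DMSO wells and 100% = DMSO wells without ATP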
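Measured by: calcium-sensitive Fluo-8 fluorescence / Test system: CHO parental line / Controls: ATP-challenged DMSO wells low, unchallenged DMSO wells high / Measure: % inhibition / Compound: single nominal dose of 5.6 µM per compound / Replicates: single well per compound, no replicates / Reagent: ATP as calcium-mobilizing challenge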
OX1R antag-2: blocks the human orexin 1 receptor; O43613; CHO/OX1R cells, Fluo-8 calcium fluorescence, orexin A; inhibition, % at 5 µM; 330,000 compounds, 0.43% hits;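 active = inhibition above its plate's threshold, mean inhibition of all tested compounds on the plate plus 3 SD, cut at about 37% in these data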;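 note: 0% = orexin A challenge wells and 100% = SB-334867-A antagonist wells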
TAAR1 nonsel count: nonselective antagonist in TAAR1 antagonist counter-screen; shares compounds with TAAR1 antagonist; counterscreen cell line, calcium fluorescence, antagonist mode; inhibition, % at 3 µM; 2,400 compounds, 77% hits; in the data active = inhibition above about 22%;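 note: CHO-Ga16 host cells stimulated with ATP at an EC80 level; 0% = agonist EC80 plus vehicle and 100% = vehicle without agonist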
TAAR1 ant conf: confirmation of human TAAR1 antagonists; 2,400 compounds, 40% hits; inhibition, % at 3 µM; shares compounds with TAAR1 antagonist; TAAR1-expressing cells, fluorescence antagonist read-out; in the data active = inhibition above about 49%;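 note: CHO-Ga16 host cells challenged with agonist PEA near its EC80; 0% = agonist at EC80 plus vehicle and 100% = vehicle with no agonist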
Ga16 nonsel ag: counter-screen for TAAR1 antagonists: nonselective Ga16 agonists | shares compounds with TAAR1 antagonist | Ga16-expressing cells, calcium fluorescence, agonist counterscreen | activation, % at 3 µM | 2,400 compounds, 18% hits | AID 651953; in the data active = activation above about 12%;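 note: 0% = vehicle wells and 100% = saturating stimulus response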
TAAR1 ag counter: TAAR1 agonism, antagonist counter-screen | AID 651955 | hTAAR1 cell line, fluorescence activation, agonist mode | activation, % at 3 µM | shares compounds with TAAR1 antagonist | 2,400 compounds, 2% hits; in the data active = activation above about 37%;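 note: CHO cells stably expressing TAAR1 with calcium dye readout; 0% = DMSO vehicle and 100% = full agonist response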
An asterisk follows results filed as active; nt = no result given.

SMILES	TAAR1 antagonist	GPR7 antagonist	OX1R antag-1	TAAR1 ag	CHO parental Ca	OX1R antag-2	TAAR1 nonsel count	TAAR1 ant conf	Ga16 nonsel ag	TAAR1 ag counter
Cc1noc(C)c1CSc1nc2ccccc2c(=O)n1-c1ccccc1	4	8	5	0	-26	-26	nt	nt	nt	nt
CCOC(=O)c1ccc(Nc2cc(C)nc(-c3ccccc3O)n2)cc1	53*	5	21	2	-19	-34	26*	40	6	5
Cc1cc2ccc(C)c(C)c2nc1SCC(=O)c1cccs1	-1	-13	12	8	-14	-22	nt	nt	nt	nt
CC(=O)NC(c1cc(Cl)c2cccnc2c1O)C(C)C (stereo not drawn)	3	nt	0	19	-8	-15	nt	nt	nt	nt
CCN(CC(=O)Nc1cc(Cl)ccc1C)C(=O)CCOc1ccc(C)cc1	-25	nt	28	-3	-21	-37	nt	nt	nt	nt
COCc1ccc(-c2c(-c3ccsc3)oc(=O)c3cc(OC)c(OC)cc23)cc1	58*	nt	13	2	-18	-22	17	33	2	1
O=C(C(=O)N1CCN(C(=O)Cc2ccccc2)CC1)c1cccc(C(F)(F)F)c1	-38	nt	nt	5	nt	nt	nt	nt	nt	nt
CN1C(=O)[C@@]2(O[C@H]3[C@H]4C=C[C@@H]([C@H]5C(=O)N(Cc6ccccc6)C(=O)[C@@H]45)N3C3=C2C(=O)CC3)c2ccccc21	-23	nt	nt	13	nt	nt	nt	nt	nt	nt
CCC(=O)N(CCc1ccccc1C)Cc1cc2ccc(C)cc2[nH]c1=O	60*	2	9	20	-23	-44	28*	49*	11	13
O=C(CSc1nc(-c2ccccc2)nc2ccc(F)cc12)Nc1cccc(C(=O)O)c1	63*	0	2	22	10	13	31*	49*	7	13
Cc1nc2ccc(NC(=O)c3ccc(S(=O)(=O)N(C)c4ccccc4)cc3)cc2s1	59*	-10	4	21	-9	-13	33*	53*	11	6
CSc1nnc(N2C(=O)C(O)=C(C(=O)c3ccco3)C2c2ccc(F)cc2)s1 (stereo not drawn)	-32	-6	6	3	32	37	nt	nt	nt	nt
Cn1cc(CN2CCCC(C(=O)Nc3cccc(-n4cccn4)c3)C2)cn1 (stereo not drawn)	-19	0	2	0	-24	-20	nt	nt	nt	nt
CCCn1c(NC(=O)c2ccc(Cl)c(S(=O)(=O)N3CCCC3)c2)nc2ccccc21	57*	-28	4	10	16	-6	38*	34	11	0
COCCCNC(=O)C[C@@H]1C[C@@]2(C(=O)OC)CCCCC=C2N(Cc2ccc3c(c2)OCO3)C1=O	14	nt	nt	5	nt	nt	nt	nt	nt	nt
CCOC(=O)c1ccccc1NC(=O)COC(=O)c1cc([N+](=O)[O-])ccc1N1CCOCC1	59*	nt	43	1	-9	-12	27*	30	7	3
COc1cccc(CN2CCN(C(=O)c3cc(-c4ccncc4)nc4ccc(C)cc34)CC2)c1	77*	-21	8	14	-26	-38	24*	46	9	10
CC(C)OC(=O)c1ccc(NC(=O)c2cncc(Br)c2)cc1	65*	-1	25	20	-13	-34	27*	44	16*	15
Fc1ccc2nc(-c3ccc(CN4CCC(c5nc6ccccc6[nH]5)CC4)cc3)c(-c3ccccc3)nc2c1	54*	nt	nt	19	nt	nt	47*	55*	21*	34
CCCC(=O)N1CCCC(c2cc(C(=O)NCc3ccc(F)cc3)no2)C1 (stereo not drawn)	-6	nt	nt	1	nt	nt	nt	nt	nt	nt
CCC12CCC3c4ccc(O)cc4CCC3C1CC(O)C2O (stereo not drawn)	10	nt	nt	4	nt	nt	nt	nt	nt	nt
Cc1csc(-c2ccc3cc(Cl)cc(Cl)c3n2)n1	-10	nt	nt	2	nt	nt	nt	nt	nt	nt
COc1cccc(CNCc2ccc(OC)cc2OC)c1	-25	-7	6	4	-17	-20	nt	nt	nt	nt
C#Cc1cccc(NC(=O)c2ccc3c(c2)C(=O)N(Cc2cccnc2)C3=O)c1	85*	-5	15	15	-4	-10	42*	61*	14*	14
Cc1cc(C)nc(NC(=NCCc2c[nH]c3ccccc23)NC(=O)Nc2ccccc2)n1	64*	-5	24	3	-1	-11	30*	54*	5	5
SMILES	TAAR1 antagonist	GPR7 antagonist	OX1R antag-1	TAAR1 ag	CHO parental Ca	OX1R antag-2	TAAR1 nonsel count	TAAR1 ant conf	Ga16 nonsel ag	TAAR1 ag counter
O=C(NCCc1cccs1)C1CC(c2ccccc2F)=NO1 (stereo not drawn)	74*	nt	15	37	-5	-17	0	81*	2	68*
Cc1cc(C(=O)Nc2c(C)nn(Cc3c(Cl)cccc3Cl)c2C)no1	-4	-17	15	13	-4	-8	nt	nt	nt	nt
OC(c1ccccc1)(c1nc(-c2cc3ccccc3o2)cs1)C(F)(F)F (stereo not drawn)	41	nt	nt	2	nt	nt	nt	nt	nt	nt
CCN(C[C@H]1N[C@@](Cc2ccccc2)(C(=O)OC)[C@H]2C(=O)N(C)C(=O)[C@@H]12)S(=O)(=O)c1ccc(C(F)(F)F)cc1	75*	nt	-4	14	-30	-28	23*	46	8	9
O=Cc1ccc2c(c1)OCCOCCOCCOCCO2	-16	nt	nt	4	nt	nt	nt	nt	nt	nt
COc1ccc(CCNC2=C(Cl)C(=O)N(CCc3ccccc3)C2=O)cc1OC	74*	-8	23	13	-14	-26	38*	46	8	4
COCCN(Cc1ccc(C)cc1)C(=O)[C@H]1O[C@@H](n2ccc(N)nc2=O)[C@H](O)[C@@H]1O	-12	nt	nt	1	nt	nt	nt	nt	nt	nt
O=C(Nc1ccc(Oc2ccc(NC(=O)c3ccco3)c(NC(=O)c3ccco3)c2)cc1)c1ccco1	62*	-1	9	11	-13	-9	29*	56*	5	5
Cc1nc(-c2cccc(NC(=O)c3ccc(Cl)c(S(=O)(=O)N4CCCC4)c3)c2)cs1	62*	nt	nt	11	nt	nt	26*	45	10	6
CN1CCCN(c2ccc([N+](=O)[O-])cc2)CC1	-29	17	23	7	-7	-9	nt	nt	nt	nt
